Data from ChEMBL document CHEMBL1221395, “Synthesis, anticancer activity and mitochondrial mediated apoptosis inducing ability of 2,5-diaryloxadiazole-pyrrolobenzodiazepine conjugates” (Bioorg Med Chem, 2010).
Calls of active or inactive are those of the source. No cut-off for these calls is given here.

How the values were obtained:
[1] = tested on: MCF7; assay: Cytotoxicity against human MCF7 cells by sulforhodamine B assay
[2] = tested on: A-375; assay: Cell cycle arrest in human A375 cells assessed as accumulation at G2/M phase after 24 hrs by FACS flow cytometry; parameters: concentration or dose not given beside the values
[3] = tested on: A-375; assay: Induction of apoptosis in human A375 cells assessed as increase in Caspase 3 activation at 4 uM after 24 hrs by fluorimetry; type: functional, cell-based
How it was run: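 A375 cells exposed to 4 µM compound. Cell lysate incubated with DEVD-AFC substrate, with or without DEVD-CHO inhibitor, at 37 °C for 1 h in a fluorescent caspase-3 kit. Fluorescence read at excitation 400 nm, emission 505 nm.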

[4] = tested on: PC-3; assay: Antitumor activity against human PC3 cells xenografted in NOD-SCID mouse at 20 mg/kg, ip q4d on day 1, 5 and 9; type: functional, organism-based; parameters: dose 20 mg/kg
How it was run: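 Human prostate cancer PC-3 xenografts in male NOD-SCID mice. Dosed 20 mg/kg intraperitoneally on days 1, 5 and 9 (q4d). Tumour weight and body weight/survival followed over about 31 days. Adriamycin 5 mg/kg and untreated groups served as comparators.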

[5] = tested on: A549; assay: Cytotoxicity against human A549 cells after 24 hrs by WST-1 assay; type: functional; settings: A549, 24 h
[6] = tested on: HOP-62; assay: Cytotoxicity against human HOP62 cells after 24 hrs by WST-1 assay; type: functional; settings: HOP-62, 24 h
[7] = tested on: PC-3; assay: Cytotoxicity against human PC3 cells after 24 hrs by WST-1 assay; type: functional; settings: PC-3, 24 h
[8] = tested on: A-375; assay: Antitumor activity against human A375 cells assessed as upregulation of p53 protein level at 4 uM after 24 hrs by Western blotting; type: functional, cell-based
How it was run: (§1)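 A375 cells treated at 4 µM for 24 h. Lysates cleared at 12,000 rpm for 10 min, and protein quantified by Bradford. 30 µg per lane run on 12% SDS-PAGE and transferred to PVDF. Blocked 2 h in TBST with 5% blocking powder. Primary antibody overnight at 4 °C, HRP secondary (1:2000) 1 h at room temperature. β-actin used as loading control; untreated cells as control.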

[9] = tested on: A-375; assay: Antitumor activity against human A375 cells assessed as upregulation of pRb protein level at 4 uM after 24 hrs by Western blotting; type: functional, cell-based
How it was run: as §1

[10] = tested on: Mus musculus; assay: Toxicity against SCID mouse assessed as mortality at 20 mg/kg, ip q4d on day 1, 5 and 9; type: organism-based; parameters: dose 20 mg/kg, route intraperitoneal; settings: in vivo
How it was run: (§2)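 Male NOD-SCID mice carrying human prostate PC-3 xenografts were dosed at 20 mg/kg ip on days 1, 5 and 9 (q4d). Mortality and body weight were followed over days 1–31, alongside a control group and an adriamycin 5 mg/kg arm. Tumour weight was recorded over the same period.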

[11] = tested on: COLO 205; assay: Cytotoxicity against human COLO205 cells after 24 hrs by SRB assay; settings: COLO 205, 24 h
[12] = tested on: A-375; assay: Cell cycle arrest in human A375 cells assessed as accumulation at Sub-G1 phase after 24 hrs by FACS flow cytometry; parameters: concentration or dose not given beside the values
[13] = tested on: Mus musculus; assay: Toxicity against SCID mouse assessed as weight loss at 20 mg/kg, ip q4d on day 1, 5 and 9; type: organism-based; parameters: dose 20 mg/kg, route intraperitoneal; settings: in vivo
How it was run: as §2

[14] = tested on: A-375; assay: Cell cycle arrest in human A375 cells assessed as accumulation at S phase after 24 hrs by FACS flow cytometry; parameters: concentration or dose not given beside the values
[15] = Cytotoxicity against human DWD cells by SRB assay
[16] = Lipophilicity, log P of the compound; type: physicochemical; settings: octanol/water
[17] = tested on: A-375; assay: Antitumor activity against human A375 cells assessed as upregulation of p21 protein level at 4 uM after 24 hrs by Western blotting; type: functional, cell-based
How it was run: as §1

[18] = tested on: A-375; assay: Induction of apoptosis in human A375 cells assessed as increase in Bax protein level at 4 uM after 24 hrs by Western blotting; type: functional, cell-based
How it was run: as §1

[19] = tested on: A-375; assay: Cell cycle arrest in human A375 cells assessed as accumulation at G1 phase after 24 hrs by FACS flow cytometry; parameters: concentration or dose not given beside the values
[20] = tested on: SiHa; assay: Cytotoxicity against human SiHa cells after 24 hrs by SRB assay
[21] = tested on: A-375; assay: Induction of apoptosis in human A375 cells assessed as increase in cytochrome C protein level at 4 uM after 24 hrs by Western blotting; type: functional, cell-based
How it was run: as §1

[22] = tested on: A-375; assay: Induction of apoptosis in human A375 cells assessed as increase in PARP protein level at 4 uM after 24 hrs by Western blotting; type: functional, cell-based
How it was run: as §1

[23] = Toxicity against SCID mouse; type: organism-based; settings: in vivo
[24] = tested on: KB; assay: Cytotoxicity against human KB cells by SRB assay
[25] = Cytotoxicity against human Gurav cells after 24 hrs by WST-1 assay; type: functional
[26] = tested on: Calf thymus DNA; assay: Binding affinity to calf thymus DNA assessed as change in melting temperature after 18 hrs; type: nucleic-acid assay; settings: Bos taurus
How it was run: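 Thermal melting with duplex CT-DNA (100 µM in phosphate) and ligand (20 µM), added from methanol stock, [PBD]/[DNA] 1:5, in 10 mM sodium phosphate + 1 mM EDTA, pH 7.00; incubated at 37 °C for 18 h. A260 monitored while heating at 1 °C/min over 40–90 °C. Tm taken from d(A260)/dT maxima, corrected for methanol; ΔTm = Tm(DNA+ligand) − Tm(DNA alone); at least three determinations.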

[27] = tested on: A2780; assay: Cytotoxicity against human A2780 cells by SRB assay
[28] = tested on: ZR-75-1; assay: Cytotoxicity against human ZR-75-1 cells by SRB assay

COc1ccc(-c2nnc(-c3ccc(OC)c(OCCCCCOc4cc5c(cc4OC)C(=O)N4CCC[C@H]4C=N5)c3)o2)cc1OC
GI50 [1]: < 100 nM
Activity [2]: 0.99%
Activity [3]: Active
Activity [4]: Active
GI50 [5]: < 100 nM
GI50 [6]: < 100 nM
GI50 [7]: < 100 nM
Activity [8]: Active
Activity [9]: Active
Activity [10]: Non-toxic
GI50 [11]: < 100 nM
Activity [12]: 36.66%
Activity [13]: Non-toxic
Activity [14]: 2.68%
GI50 [15]: < 100 nM
logP [16]: 4.68
Activity [17]: Active
Activity [18]: Active
Activity [19]: 59.66%
GI50 [20]: < 100 nM
Activity [21]: Active
Activity [22]: Active
MTD [23]: < 50 mg/kg
GI50 [24]: < 100 nM
GI50 [25]: < 100 nM
ΔTm [26]: 5.8 °C
GI50 [27]: < 100 nM
GI50 [28]: < 100 nM
